Source: PubChem BioAssay
Values without a mark were called inactive. The source made the active and inactive calls.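 The calls were made as follows: active = GFP response above 150% of the DMSO control; inconclusive = fewer than 70 events counted in any yeast strain; inactive = the rest.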

Assay: LAP4-GFP expression modulators in yeast, confirmation, cell-based, cherry picks, flow cytometry, mother/daughter gates (AID 2271);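 also: ratio of sample to DMSO plate mean so 100% equals DMSO level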
Details: S. cerevisiae LAP4-GFP strain, 3 h, at 10 µM, hits give high values, 100 means same as DMSO control
Method in brief: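 Material: Alexa Fluor 633-labelled Saccharomyces cerevisiae GFP-fusion strain, single-plex | Amount: Yeast cells seeded at OD600 of 0.2 | Buffer or medium: SC growth medium | Schedule: 3 h exposure, 30 °C | Measured by: HT flow cytometry, GFP fluorescence channel | Evaluation: % GFP response vs DMSO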
Compound O=C(COC(=O)c1n[nH]c2ccccc12)c1cccc(Br)c1 has a GFP response relative to DMSO of 101%.
Cc1c(C(=O)Nc2ccccc2)cnn1-c1ccccc1 showed a GFP response relative to DMSO of 103%.
For Oc1c(CN2CCN(c3ccccc3)CC2)cc(Br)c2cccnc12, the GFP response relative to DMSO was 220% (active).
Work on NC(=O)c1ccccc1-c1nc(-c2ccccc2)no1 yielded a GFP response relative to DMSO of 101%.
For CC(C(=O)O)n1nc(-c2ccccc2)c2ccccc21 (stereo not given), the GFP response relative to DMSO was 99.5%.
Compound COc1cc(/C=C2/N=C(c3ccccc3)OC2=O)c(F)cc1OCc1ccccc1 has a GFP response relative to DMSO of 98.9%.
Compound COc1ccc(-c2nn(-c3ccccc3)cc2C(=O)NC(=S)NNC(=O)c2ccncc2)cc1 has a GFP response relative to DMSO of 105%.
Compound CCOC(=O)Cc1csc(NC(=O)CCCCCN2C(=O)c3cccc4cccc(c34)C2=O)n1 has a GFP response relative to DMSO of 88.4%.
For COC(=O)c1ccc(/C=C/C(=O)c2cccc(OC)c2)cc1, the GFP response relative to DMSO was 117%.
Cc1[nH][nH]c(=O)c1C(c1ccc(N(C)C)c(Br)c1)c1c(C)[nH][nH]c1=O gave a GFP response relative to DMSO of 116%.
Work on Cc1ccc(CCN2CC(C(=O)NCCCN(C)Cc3ccccc3)CC2=O)cc1 (stereo not given) yielded a GFP response relative to DMSO of 101%.
For COc1ccc(NC(=O)C2CCN(S(=O)(=O)c3ccc(OC)c(OC)c3)CC2)c(OC)c1, the GFP response relative to DMSO was 99.5%.
CN1CCc2c(sc3c2C(=O)NC(c2ccc4c(c2)OCO4)N3)C1 (stereo not given) showed a GFP response relative to DMSO of 96.5%.
For Nc1cccnc1S(=O)(=O)c1ccccc1, the GFP response relative to DMSO was 93.8%.
With N#Cc1ccccc1Cn1cc(/C=C/[N+](=O)[O-])c2ccccc21 the GFP response relative to DMSO was 132%.
With CN(c1ccccc1)S(=O)(=O)c1ccc(C(=O)Nc2nnc(-c3ccc(F)cc3)o2)cc1 the GFP response relative to DMSO was 122%.
With Cc1ccc(C)c(N2CCN(C(=O)c3ccccc3Br)CC2)c1 the GFP response relative to DMSO was 101%.
Compound CCOC(=O)C(=CNNc1cccc(Cl)c1)C(=O)OCC has a GFP response relative to DMSO of 131%.
For O=C(c1ccccc1F)N1CCN(c2ccccc2)CC1, the GFP response relative to DMSO was 99.2%.
O=C(C1CCN(Cc2nc(Cc3cccc(F)c3)no2)CC1)N1CCOCC1 showed a GFP response relative to DMSO of 96.2%.
Compound COC(=O)c1ccc(/C=N\NC(=O)c2ccc(C)cc2Cl)cc1 has a GFP response relative to DMSO of 95.4%.
In the case of CCNC(=O)c1ccccc1-c1nc(-c2ccccc2Cl)no1, the GFP response relative to DMSO was 104%.
Work on O=C(OCC(=O)N1CCN(C(=O)c2ccco2)CC1)c1cc(-c2ccc(Cl)c(Cl)c2Cl)nc2ccccc12 yielded a GFP response relative to DMSO of 97.9%.
Compound c1ccc(CSc2ccc(-c3ccccn3)nn2)cc1 has a GFP response relative to DMSO of 108%.
For N#C/C(=C\c1c(N2CCCCCC2)nc2ccccn2c1=O)C(=O)NCc1ccco1, the GFP response relative to DMSO was 92.8%.
Compound Cc1ccc(Nc2c(-c3ccccn3)nc3ccc(C)cn23)cc1 has a GFP response relative to DMSO of 148%.
In the case of Cc1ccc(-c2csc3ncn(Cc4ccc(C(=O)O)cc4)c(=O)c23)cc1C, the GFP response relative to DMSO was 117%.
In the case of CCOC(=O)c1ccc(NC(=O)CCc2nc(-c3ccc(Cl)cc3)no2)cc1, the GFP response relative to DMSO was 99.2%.
Work on O=C(Nc1cc(Sc2ccccn2)cc([N+](=O)[O-])c1)c1ccc([N+](=O)[O-])cc1 yielded a GFP response relative to DMSO of 98.9%.
O=C1c2ccccc2C(=O)N1OS(=O)(=O)c1ccc(F)cc1 gave a GFP response relative to DMSO of 127%.
Work on Cc1ccc(N2CCN(C(=O)c3ccccc3Br)CC2)c(C)c1 yielded a GFP response relative to DMSO of 95.4%.
CCCc1[nH]nc2c1C1(C(=O)N(C(C)C)c3ccccc31)C(C#N)=C(N)O2 (stereo not given) showed a GFP response relative to DMSO of 96.5%.
With O=C1c2cccc3c([N+](=O)[O-])ccc(c23)C(=O)N1O the GFP response relative to DMSO was 249% (active).
For COC(=O)Cn1nc(-c2ccccc2)c2cc(Cl)ccc21, the GFP response relative to DMSO was 104%.
For O=C1C(Cl)=C(NCCc2ccccc2)C(=O)N1CCc1ccccc1, the GFP response relative to DMSO was 106%.
For O=c1c(-c2ccc(Cl)cc2)[n+]([O-])c2ccccc2n1O, the GFP response relative to DMSO was 193% (active).
Work on CCc1ccccc1OCc1nnc(N)s1 yielded a GFP response relative to DMSO of 98.2%.
For Cc1ccc(/C=C2/SC(=S)N(C3CCCCC3)C2=O)o1, the GFP response relative to DMSO was 157% (active).
With O=C(Cn1cc(/C=C\[N+](=O)[O-])c2ccccc21)Nc1ccccc1 the GFP response relative to DMSO was 94.1%.
For Cc1nnc(NC(=O)c2ccc(S(=O)(=O)N3CCCCCC3)cc2)o1, the GFP response relative to DMSO was 97%.
